The values below come from ChEMBL document CHEMBL4334542, “Antimalarial N 1,N 3-Dialkyldioxonaphthoimidazoliums: Synthesis, Biological Activity, and Structure-activity Relationships” (ACS Med Chem Lett, 2020).

Active and inactive are the calls of the source. No cut-off for these calls is given here.

Usually EC50 stands for the concentration giving half of the maximal effect. In general, IC50 refers to the point on the concentration scale where inhibition reaches its midpoint.

For test [1], the system named is Plasmodium falciparum. Briefly: Antimalarial activity against asexual stage of Plasmodium falciparum 3D7 infected in O-positive erythrocytes assessed as reduction in parasite growth incubated for 72 hrs by SYBR Green I dye-based spectrophotometric analysis. The conditions noted are these: 3D7, 72 h. The test is classed as functional, organism-based.
For test [2], the system named is Plasmodium falciparum. Briefly: Antimalarial activity against sexual stage of Plasmodium falciparum 3D7 gametocytes assessed as reduction in parasite growth incubated for 3 days by alamar blue staining based assay. In kind it is functional, organism-based. The conditions noted are these: 3D7, 72 h. Background: The colour change of resazurin is a common sign of viable cells or microbes.

Test [3] relates to Plasmodium falciparum. Briefly: Antimalarial activity against Plasmodium falciparum K1 incubated for 48 hrs by [3H]-hypoxanthine incorporation assay. The test is classed as functional, organism-based.
Test [4] relates to Plasmodium falciparum. In words: Antimalarial activity against Plasmodium falciparum NF54 late gametocytes transfected with luciferase gene incubated for 48 hrs by luciferase reporter gene assay. The test is classed as functional, organism-based. The note with it: NF54, 48 h. In a few lines: (§1)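 Gametocytes of NF54-Pfs16-GFP-Luc, early (>95% stage II/III) or late (>90% stage IV/V); luciferase read-out. IC50 is the concentration giving 50% reduction of luminescence; mean ± SEM of n = 3 independent biological replicates.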
A general note: In a reporter assay the amount or activity of a reporter protein is the signal.

For test [5], the system named is Plasmodium falciparum. Briefly: Antimalarial activity against Plasmodium falciparum TM90C2B incubated for 48 hrs by [3H]-hypoxanthine incorporation assay. The test is classed as functional, organism-based.
Test [6] has as its system Plasmodium falciparum. Briefly: Antimalarial activity against Plasmodium falciparum NF54 early gametocytes transfected with luciferase gene incubated for 48 hrs by luciferase reporter gene assay. In kind it is functional, organism-based. The conditions noted are these: NF54, 48 h. In a few lines: as §1
For test [7], the system named is Plasmodium falciparum. Briefly: Antimalarial activity against Plasmodium falciparum NF54 incubated for 48 hrs by [3H]-hypoxanthine incorporation assay. The test is classed as functional, organism-based.
Test [8] has as its system Plasmodium falciparum. Briefly: Antimalarial activity against asexual stage of Plasmodium falciparum K1 assessed as reduction in parasite growth incubated for 96 hrs by SYBR Green I dye-based fluorescence assay. The test is classed as functional, organism-based. The note with it: K1, 96 h. In a few lines:
(§2)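 Asexual NF54, K1 and W2 parasites; proliferation read as SYBR Green I fluorescence. IC50 is the concentration giving 50% of the net SYBR Green I fluorescence of untreated control cultures; mean ± SEM of n = 3 independent biological replicates.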

Test [9] concerns Plasmodium falciparum. In words: Antimalarial activity against asexual stage of Plasmodium falciparum NF54 assessed as reduction in parasite growth incubated for 96 hrs by SYBR Green I dye-based fluorescence assay. The note with it: NF54, 96 h. The test is classed as functional, organism-based. In a few lines: as §2
Test [10] has as its system Plasmodium falciparum. Briefly: Antimalarial activity against asexual stage of Plasmodium falciparum Dd2 infected in erythrocytes assessed as reduction in parasite growth incubated for 48 hrs under hypoxic condition by Hoechst 33342 staining based flow cytometry. In kind it is functional, organism-based. The conditions noted are these: Dd2, 48 h. An outline of the steps:
(§3)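 Asexual Dd2 and 3D7 parasites in erythrocytes; DNA content of infected cells measured by Hoechst 33342 staining and FACS. IC50 is the concentration giving 50% of the net fluorescence of untreated control cultures; mean ± SD of n = 3 separate determinations.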

In another test the test system is CHO-K1. In words: Cytotoxicity against CHOK1 cells assessed as reduction in cell viability incubated for 48 hrs by CellTiter 96 aqueous one solution assay. The test is classed as cell-based. The conditions noted are these: Cricetulus griseus, CHO-K1, 48 h. In a few lines: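 Cell growth measured by a tetrazolium dye assay. IC50 is the concentration reducing growth by 50% relative to untreated cultures; mean ± SD of n = 3 separate determinations.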

Test [11] deals with Plasmodium falciparum. Briefly: Antimalarial activity against asexual stage of Plasmodium falciparum 3D7 infected in erythrocytes assessed as reduction in parasite growth incubated for 48 hrs under hypoxic condition by Hoechst 33342 staining based flow cytometry. In kind it is functional, organism-based. The note with it: 3D7, 48 h. An outline of the steps:
as §3

Test [12] in a line: Redox cycling activity of the compound […] measured after 45 mins by phenol red reagent based horseradish peroxidase coupled assay. In a few lines:
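Redox cycling EC50 determined by the phenol red horseradish peroxidase assay.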

Test [13] deals with Plasmodium falciparum. Briefly: Antimalarial activity against asexual stage of Plasmodium falciparum W2 assessed as reduction in parasite growth incubated for 96 hrs by SYBR Green I dye-based fluorescence assay. The test is classed as functional, organism-based. The note with it: W2, 96 h.

Regarding `CCOc1ccc(-[n+]2c3c(n(C)c2C)C(=O)c2ccccc2C3=O)cc1`, the EC50 in the test on Plasmodium falciparum [1] is 1 nM; in the test with Plasmodium falciparum [2], 93 nM.

Take `CCCCn1c2c([n+](CC)c1C)C(=O)c1ccccc1C2=O`: the IC50 with Plasmodium falciparum [3] was 1.8 nM; with Plasmodium falciparum [4] it was 320 nM; in the test on Plasmodium falciparum [5] it was 1.4 nM; in the test with Plasmodium falciparum [6], 268 nM; with Plasmodium falciparum [7], 1 nM; in the test with Plasmodium falciparum [8], 2.4 nM. Moreover, the half-maximal inhibitory concentration (IC50) amounted to 1.64 nM in the test on Plasmodium falciparum [9]; 9.1 nM in the test on Plasmodium falciparum [10]; 37000 nM with CHO-K1; 4.2 nM with Plasmodium falciparum [11]; 2.88 nM in the test on Plasmodium falciparum [13]. Further, the result in [12] was Active.

On to `CCCn1c2c([n+](CC)c1C)C(=O)c1ccccc1C2=O`, for which the IC50 with Plasmodium falciparum [3] was found to be 2.2 nM; with Plasmodium falciparum [4], 709 nM; in the test on Plasmodium falciparum [5], 2.2 nM; in the test on Plasmodium falciparum [6], 390 nM; in the test with Plasmodium falciparum [7], 1.2 nM; in the test with Plasmodium falciparum [8] it was 6.5 nM. Besides, the IC50 is 3.45 nM with Plasmodium falciparum [9]; 8.4 nM in the test on Plasmodium falciparum [10]; 8200 nM with CHO-K1; 3.7 nM in the test on Plasmodium falciparum [11]; 4.94 nM in the test on Plasmodium falciparum [13]. Moreover, the result in test [12] was Active.

As for `CCOc1ccc(N(C(C)=O)C2=C(N(C)C)C(=O)c3ccccc3C2=O)cc1`, the EC50 was 32 nM in the test with Plasmodium falciparum [1] and 319 nM in the test with Plasmodium falciparum [2].

Turning to `CCOc1ccc(N(C(C)=O)C2=C(NC)C(=O)c3ccccc3C2=O)cc1`, the EC50 in the test on Plasmodium falciparum [1] was 1 nM; in the test on Plasmodium falciparum [2] it was 122 nM.
